In ChEMBL document CHEMBL1147926, “Synthetic chalcones, flavanones, and flavones as antitumoral agents: biological evaluation and structure-activity relationships” (Bioorg Med Chem, 2007):

Experiments:
[1] = tested on: HT-29; assay: Cytotoxicity against human HT29 cells ATCC HTB38 in aerobic condition assessed as survival at 100 uM by sulforhodamine assay; assay type: functional; conditions: read-out: Activity
In short: (§1)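 Cells kept in RPMI with L-glutamine, penicillin/streptomycin, non-essential amino acids (1% each) and 10% FBS, 37 °C, 5% CO2, 48 h; compound added from 1 mM stock in 10% DMSO to final 100 µM, 24 h exposure. TCA fixation 1 h at 4 °C, sulforhodamine B staining, Tris pH 10.0, A540. Survival = (T/C)×100 versus solvent control; duplicates, two repetitions averaged.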

[2] = tested on: MCF7; assay: Cytotoxicity against human MCF7 cells […] in aerobic condition assessed as survival at 100 uM by sulforhodamine assay; assay type: functional; conditions: read-out: Activity; in short: as §1
[3] = tested on: TK-10; assay: Cytotoxicity against human TK10 cells in aerobic condition assessed as survival at 100 uM by sulforhodamine assay; assay type: functional; conditions: read-out: Activity; in short: as §1
[4] = Growth inhibition of HK2 cells by sulforhodamine assay; assay type: cell-based; conditions: Homo sapiens, HK-2
[5] = tested on: MCF7; assay: Growth inhibition of MCF7 cells by sulforhodamine assay; assay type: functional, cell-based; conditions: Homo sapiens
In short: (§2)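 Cells grown in supplemented RPMI with 10% FBS at 37 °C, 5% CO2, 48 h, then exposed to increasing compound concentrations (1 mM stocks in 10% DMSO) for 24 h. Sulforhodamine B read-out after TCA fixation at A540. IC50 is the concentration halving absorbance relative to solvent control. Duplicates, at least two repetitions, means reported.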

[6] = tested on: TK-10; assay: Growth inhibition of TK10 cells by sulforhodamine assay; assay type: functional, cell-based; conditions: Homo sapiens; in short: as §2
[7] = tested on: HT-29; assay: Growth inhibition of HT29 cells by sulforhodamine assay; assay type: functional, cell-based; conditions: Homo sapiens; in short: as §2

Row | Compound | viability at 100 µM [1] | viability at 100 µM [2] | viability at 100 µM [3] | IC50 [4] | IC50 [5] | IC50 [6] | IC50 [7]
1 | O=C(/C=C/c1ccc2c(c1)OCO2)c1ccccc1O | 69% | 79% | 50% | 11.6 µM | – | – | –
2 | COc1ccc(/C=C/C(=O)c2ccccc2O)cc1I | 92% | 96% | 41% | – | – | – | –
3 | O=C(/C=C/c1ccc(OCc2ccccc2)c(I)c1)c1ccccc1O | 100% | 81% | 78% | – | – | – | –
4 | O=C(/C=C/C=C/c1ccccc1)c1ccccc1O | – | 84% | 100% | – | – | – | –
5 | O=c1cc(-c2ccc(Br)cc2)oc2ccccc12 | 100% | 73% | 94% | 48 µM | – | – | –
6 | O=C(/C=C/c1ccc([N+](=O)[O-])cc1)c1ccccc1O | 94% | 43% | 34% | – | – | – | –
7 | COc1ccc(/C=C/C(=O)c2ccccc2O)cc1OC | 70% | 1% | 2% | – | 95 µM | 90 µM | –
8 | O=C1CC(c2ccc3c(c2)OCO3)Oc2ccccc21 (stereo not given) | 100% | 100% | 100% | – | – | – | –
9 | O=C(/C=C/c1ccccc1Br)c1ccc(OCc2ccccc2)cc1O | 80% | 74% | 65% | – | – | – | –
10 | O=C1CC(c2ccc(Br)cc2)Oc2ccccc21 (stereo not given) | 61% | 26% | 16% | – | – | – | –
11 | O=C(/C=C/c1ccccc1[N+](=O)[O-])c1ccccc1O | 100% | 100% | 100% | – | – | – | –
12 | CCCCCCCCCOc1ccc(/C=C/C(=O)c2ccccc2O)cc1 | 98% | 86% | 77% | – | – | – | –
13 | O=C(/C=C/c1ccccn1)c1ccccc1O | 15% | 4% | 1% | 7.9 µM | 6.7 µM | 12.2 µM | 13.8 µM
14 | COc1cc(O)c(C(=O)/C=C/c2ccccc2Br)c(OC)c1 | 87% | 82% | 53% | – | – | – | –
15 | O=C(/C=C/c1ccccc1Br)c1ccccc1O | 0% | 100% | 3% | – | – | – | –
16 | COc1ccc(/C=C/C(=O)c2ccccc2O)cc1OCc1ccccc1 | 100% | 100% | 100% | – | – | – | –
17 | O=C(/C=C/c1ccco1)c1ccccc1O | 40% | 60% | 48% | – | – | – | –
18 | O=C1CC(c2ccccc2Br)Oc2ccccc21 (stereo not given) | 44% | 12% | 54% | – | – | – | –
19 | O=C(/C=C/c1ccc(Br)cc1)c1ccccc1O | 71% | 43% | 60% | 33.8 µM | – | – | –
20 | O=C(/C=C/c1ccccc1)c1ccccc1O [2'-HYDROXYCHALCONE] | 14% | 3% | 0% | 24.4 µM | 78 µM | 79 µM | 85 µM
21 | COc1ccc(-c2cc(=O)c3ccccc3o2)cc1 [4'-METHOXYFLAVONE] | 100% | 100% | 82% | – | – | – | –
22 | O=C(/C=C/c1ccc(Cl)cc1)c1ccccc1 [4-CHLORO CHALCONE] | 9% | 56% | 2% | – | – | – | –
23 | COc1ccc(/C=C/C(=O)c2ccccc2)cc1 [4-METHOXY CHALCONE] | 2% | 30% | 2% | 23.2 µM | 90 µM | 53 µM | 54 µM
24 | O=C(/C=C/c1ccccc1)c1ccccc1 [CHALCONE] | 5% | 19% | 2% | 30.5 µM | 63 µM | 42 µM | 70 µM
25 | O=C1CC(c2ccccc2)Oc2ccccc21 (stereo not given) [FLAVANONE] | 69% | 54% | 79% | – | – | – | –
26 | COc1ccc(/C=C/C(=O)c2c(O)cc(OC)cc2OC)cc1 [FLAVOKAWAIN A] | – | 60% | 71% | – | – | – | –
27 | O=c1cc(-c2ccccc2)oc2ccccc12 [FLAVONE] | 90% | 57% | 87% | – | – | – | –
